# Compound activity as filed in PubChem BioAssay.
# PostGolgi yeast – growth inhibition of a yeast mutant, post-Golgi transport screen. 0.9% of 98,000 active. post-Golgi transport phenotypic cell assay. inhibition, % at 10 µM;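 further: yeast cells grown in 1536-well plates; yeast grown about 18 h at 30C before absorbance read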
# PostGolgi ctrl – growth of the yeast control strain, post-Golgi counter-screen; efflux-deficient yeast background strain, growth absorbance A615, 16 h; inhibition, % at 10 µM; 5% of 98,000 active; AID 738
# tolC growth inh – growth inhibitors of E. coli BW25113 tolC mutant. OD615. AID 573. 2.2% of 65,000 active. growth inhibition, % at 10 µM (by protocol);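 active means growth inhibition at or above a cutoff equal to the mean over every tested compound plus 3 SD, cut at about 60% in these data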;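 further: growth measured after 20 h incubation at 37 °C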
#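 test system = E. coli BW25113 ΔtolC::kan bacteria | medium = LB with kanamycin 50 µg/mL | signal = OD at 615 nm | schedule = 37 °C, 20 h exposure | evaluation = % inhibition of E. coli growth | compound dosing = one dose of 10 µM final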
# Ecoli WT expand – E. coli BW25113 growth inhibition, expanded screen. OD600 absorbance. growth inhibition, % at 100 µM. 0.15% of 98,000 active. AID 710;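 active means growth inhibition above about 50% at one test dose, limit read from the data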;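 further: growth measured after 20 h incubation at 37 °C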
# Numbers without * were called inactive; / = no result shown. Hits are enriched below; roughly 6.3% of the tested compounds scored in any of these assays. Unless noted, no stated cut-off is given here; in the data, active means inhibition above about 30%; inactive means the rest.
SMILES,PostGolgi yeast,PostGolgi ctrl,tolC growth inh,Ecoli WT expand
Cn1c(N)c(C(=O)c2cc(-c3ccccn3)nc3ccccc23)c(=O)[nH]c1=O,10,-12,-12,2
COc1ccc(C2CC(c3cccs3)=NN2c2nc(-c3ccccc3)cs2)cc1OC (stereo unspecified),-7,5,/,-22
O=C(O)c1ccc(Br)c(S(=O)(=O)N2CCCC2)c1,12,10,-5,-6
CN1C(=O)c2cccc(NC(=O)CCc3ccccc3)c2C1=O,-3,-5,2,1
CCOc1ccc(-c2ncncc2-c2ccc(OC)cc2)c(O)c1,3,20,-5,6
O=C1N=C(N2CCN(c3cccc4ccccc34)CC2)S/C1=C/c1cccs1,-5,37*,/,-8
O=C1C2C3C=CC(C3=C(c3ccccc3)c3ccccc3)C2C(=O)N1CCO (stereo unspecified),5,6,/,-2
CCOC(=O)Cn1nc(C)c2c1CCCC2=O,11,16,/,5
O=C(Cn1ccc2ccccc2c1=O)NCCC(=O)NC1CCN(Cc2ccccc2)CC1,-3,49*,-13,8
Cc1ccc(OCc2nnc(SCc3nc4ccccc4[nH]3)n2Cc2ccco2)cc1,-4,32*,26,3
O=C(Nc1ccccc1)c1ccccc1NS(=O)(=O)c1ccc(Cl)s1,-8,44*,/,34
O=C(c1cc2ccccc2o1)n1nnc2ccccc21,4,3,-30,-8
O=C(CCn1c(=O)[nH]c2ccsc2c1=O)Nc1ccc(F)c(F)c1,4,5,/,-6
CC(C)N(CCc1ccncc1)C(=O)Nc1ccc(Cl)c(Cl)c1,91*,90*,35,8
CCOC(=O)c1ccccc1NC(=O)CSc1nnnn1C1CCCCC1,14,19,72*,-11
Cn1c(C(=O)NC2CCCC2)cc2c(=O)n(C)c3ccccc3c21,-6,2,19,-6
CC1CCCC(C)N1C(=O)CSc1nnc(COc2ccccc2)n1-c1ccccc1 (stereo unspecified),-1,2,/,-2
Cc1ccc(-c2csc3nnc(SCC(=O)Nc4cccc(C)n4)n23)cc1,35*,-6,22,7
O=C(c1n[nH]c2ccccc12)N1CCN(S(=O)(=O)c2ccc3ccccc3c2)CC1,14,56*,34,-1
Cc1cc(C)nc(NC(=O)CSc2nc3ccccc3s2)n1,-6,3,/,-4
CC(C)(C)c1nc(SCC(=O)Nc2nc3c(s2)CCCC3)c2ccccc2n1,-8,34*,/,-15
Cc1ccc(C2=NN3C(C2)c2ccccc2OC32C(=O)Nc3ccccc32)cc1 (stereo unspecified),-5,18,/,2
COc1ccc(C)cc1NC(=O)CN1CCN(c2ccccc2F)CC1,0,38*,27,-5
Cn1c(=O)c2c(-c3ccccc3)n3c4ccccc4ncc3c2n(C)c1=O,/,/,3,/
Clc1cccc(N2CCN(Cc3nc(-c4ccccc4)no3)CC2)c1,-5,35*,20,1
SMILES,PostGolgi yeast,PostGolgi ctrl,tolC growth inh,Ecoli WT expand
Cc1sc2ncn(CC(=O)NCCCC(=O)N3CCN(c4ncccn4)CC3)c(=O)c2c1C,2,3,-4,1
Cc1ccc(CN2CCSc3ccc(C(=O)N4CCN(c5ncccn5)CC4)cc32)cc1,2,64*,68*,-12
COc1ccc(Cn2nnnc2C(CC(C)C)N2CCN(c3ccccc3)CC2)cc1 (stereo unspecified),14,63*,25,-15
O=P(O)(CN1CCCCC1)C1CCCCC1O (stereo unspecified),/,/,-13,/
N#Cc1cnn(-c2nc(SCc3ccccc3)nc3sc4c(c23)CCCC4)c1N,14,34*,2,-8
CCOC(=O)CNc1c(-c2ccc(Cl)cc2)nc2cnccn12,5,4,5,0
CC(NC(=O)c1ccccc1)C(c1cccs1)N1CCOCC1 (stereo unspecified),-6,0,/,-14
Cc1sc(NC(=O)c2ccco2)c(CN2CCN(c3ccccn3)CC2)c1C,-5,30,63*,-6
CCCn1c(SCC(=O)N2CCCc3ccccc32)nnc1-c1ccco1,-7,36*,11,-3
CCCC(=O)Nc1nc2ccc(NC(=O)c3ccc(Br)o3)cc2s1,-4,41*,2,-14
O=C(NC1CCCC1)C(c1ccsc1)N(C(=O)Cc1cccs1)c1ccc(F)cc1 (stereo unspecified),35*,3,/,-10
COc1ccccc1-c1cc(C(=O)N/N=C/c2ccc(C)s2)c2ccccc2n1,10,92*,/,-13
Cc1ccc(CNC(=O)CCOc2ccc(C(C)(C)C)cc2)cc1,-6,23,/,-1
Cc1onc(-c2c(F)cccc2Cl)c1C(=O)Nc1sc2c(c1C(N)=O)CCC2,-13,33*,/,-18
